ChEMBL document CHEMBL4138279, “Probing the Antiallergic and Anti-inflammatory Activity of Biflavonoids and Dihydroflavonols from Dietes bicolor” (J Nat Prod, 2018)

Assays:
RBL-2H3 [1] = test: Antiallergic activity in anti-DNP IgE-sensitized rat RBL2H3 cells assessed as inhibition of DNP-BSA-induced beta hexosaminidase release pretreated for 10 mins followed by DNP-BSA addition measured after 10 mins by p-NAG substrate based assay; format: functional, cell-based
RBL-2H3 [2] = test: (§1) Antiallergic activity in anti-DNP IgE-sensitized rat RBL2H3 cells assessed as inhibition of DNP-BSA-induced beta hexosaminidase release at 10 uM pretreated for 20 hrs followed by anti-DNP IgE-sensitization for 2 hrs and subsequent DNP-BSA addition measured after 1 hr by p-NAG substrate based assay relative to control; format: functional
Method in brief: (§2)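 RBL-2H3 cells in DMEM with 10% FBS at 37 °C and 5% CO2 were seeded at 3 × 10^4 cells/well overnight, then treated 20 h with compounds (1 to 400 μM). Cells were sensitized with anti-DNP IgE (1 μg/mL, at least 2 h) and challenged with DNP-BSA (100 ng/mL) for 1 h. β-Hexosaminidase was read with p-NAG substrate as % inhibition versus antigen control. Mean ± SD, n = 3.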

RBL-2H3 [3] = test: Antiallergic activity in rat RBL2H3 cells assessed as inhibition of A23187-induced beta hexosaminidase release at 1 uM pretreated for 20 hrs followed by A23187 addition measured after 1 hr by p-NAG substrate based assay relative to control; format: functional
Method in brief: (§3)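 Degranulation assay: RBL-2H3 cells were seeded at 2 × 10^4 cells/well overnight and exposed to compounds (1 to 400 μM) for 20 h. They were then activated with calcium ionophore A23187 (1 μM). Released β-hexosaminidase was quantified using p-NAG substrate and expressed as % inhibition relative to A23187 control, mean ± SD (n = 3).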

RBL-2H3 [4] = test: Antiallergic activity in rat RBL2H3 cells assessed as inhibition of A23187-induced beta hexosaminidase release at 10 uM pretreated for 20 hrs followed by A23187 addition measured after 1 hr by p-NAG substrate based assay relative to control; format: functional; method in brief: as §3
RBL-2H3 [5] = test: as §1, with “100” for “10”; format: functional; method in brief: as §2
Neutrophil [6] = test: (§4) Anti-inflammatory activity in human neutrophils assessed as inhibition of fMLP/CB-induced superoxide anion generation pretreated for 5 mins followed by cytochalasin B addition for 3 mins and subsequent fMLP stimulation for 10 mins by superoxide dismutase inhibitable reduction of ferricytochrome c based spectrophotometric assay; format: functional, cell-based
Method in brief: (§5)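 Human neutrophils isolated from venous blood of healthy adult volunteers (20−30 years), stimulated with fMLF/cytochalasin B. Superoxide anion was measured as ferricytochrome c reduction. Pure compounds were tested at 0.3 to 10 μM. IC50 was taken as the concentration giving 50% inhibition, and single-point values as % inhibition at 10 μM versus fMLF/CB control. Mean ± SEM, n = 3−4.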

Neutrophil [7] = test: as §4, with “generation at 10 uM” for “generation”, “assay relative to control” for “assay”; format: functional; method in brief: as §5
Neutrophil [8] = test: Antiinflammatory activity in human neutrophils assessed as inhibition of fMLP/CB-induced elastase release pretreated for 5 mins followed by fMLP/CB stimulation using MeO-Suc-Ala-Ala-Pro-Val-p-nitroanilide as substrate; format: functional, cell-based
Method in brief: (§6)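 Elastase release from fMLF/cytochalasin B-activated human neutrophils, isolated from venous blood of healthy volunteers aged 20−30, measured with N-methoxysuccinyl-Ala-Ala-Pro-Val-p-nitroanilide as substrate. Pure compounds were tested at 0.3 to 10 μM. Results are IC50 or % inhibition at 10 μM relative to fMLF/CB control, mean ± SEM (n = 3−4).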

[9] = Cytotoxicity against rat RBL2H3 cells assessed as cell viability at 400 uM after 24 hrs by MTT assay relative to control; format: cell-based; conditions: RBL-2H3 cells, read-out: Activity
Method in brief: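 Viability of RBL-2H3 cells, cultured in DMEM with 10% FBS at 37 °C and 5% CO2, was determined by MTT after exposure to pure compounds at 400 μM. It is expressed as % of untreated control, mean ± SD (n = 3). Viability below 80% was classed as cytotoxic.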

RBL-2H3 [10] = test: Antiallergic activity in rat RBL2H3 cells assessed as inhibition of A23187-induced beta hexosaminidase release at 200 uM pretreated for 20 hrs followed by A23187 addition measured after 1 hr by p-NAG substrate based assay relative to control; format: functional; method in brief: as §3
RBL-2H3 [11] = test: Antiallergic activity in rat RBL2H3 cells assessed as inhibition of A23187-induced beta hexosaminidase release at 100 uM pretreated for 20 hrs followed by A23187 addition measured after 1 hr by p-NAG substrate based assay relative to control; format: functional; method in brief: as §3
Neutrophil [12] = test: Antiinflammatory activity in human neutrophils assessed as inhibition of fMLP/CB-induced elastase release at 10 uM pretreated for 5 mins followed by fMLP/CB stimulation using MeO-Suc-Ala-Ala-Pro-Val-p-nitroanilide as substrate relative to control; format: functional; method in brief: as §6
RBL-2H3 [13] = test: as §1, with “200” for “10”; format: functional; method in brief: as §2
RBL-2H3 [14] = test: as §1, with “1” for “10”; format: functional; method in brief: as §2
RBL-2H3 [15] = test: Antiallergic activity in rat RBL2H3 cells assessed as inhibition of A23187-induced beta hexosaminidase release at 400 uM pretreated for 20 hrs followed by A23187 addition measured after 1 hr by p-NAG substrate based assay relative to control; format: functional; method in brief: as §3
Neutrophil elastase = molecular target: T1, Neutrophil elastase (Homo sapiens, UniProt P08246); test: Inhibition of human neutrophil elastase using N-Methoxysuccinyl-Ala-Ala-Pro-Val-p-nitroanilid as substrate measured after 1 hr
T1 sequence (P08246 whole entry): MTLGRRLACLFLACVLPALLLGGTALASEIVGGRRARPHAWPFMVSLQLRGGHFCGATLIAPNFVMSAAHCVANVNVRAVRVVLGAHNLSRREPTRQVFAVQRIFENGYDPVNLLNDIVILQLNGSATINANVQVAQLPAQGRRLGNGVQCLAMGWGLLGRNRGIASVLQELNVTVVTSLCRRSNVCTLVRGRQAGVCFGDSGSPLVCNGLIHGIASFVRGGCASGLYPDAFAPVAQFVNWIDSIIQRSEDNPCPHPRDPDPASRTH

RBL-2H3 [16] = test: as §1, with “400” for “10”; format: functional; method in brief: as §2
RBL-2H3 [17] = test: as §1, with “nM” for “uM”; format: functional
RBL-2H3 [18] = test: Antiallergic activity in rat RBL2H3 cells assessed as inhibition of A23187-induced beta hexosaminidase release at 10 nM pretreated for 20 hrs followed by A23187 addition measured after 1 hr by p-NAG substrate based assay relative to control; format: functional

COc1c(O)cc(O)c2c1O[C@H](c1ccccc1)[C@@H](O)C2=O
IC50 (RBL-2H3 [1]): > 100000 nM

COc1cc(O)c2c(=O)c(-c3ccc(O)c(OC)c3)coc2c1
inhibition at 10 µM (RBL-2H3 [2]): 1.3% | inhibition at 1 µM (RBL-2H3 [3]): 0.3% | IC50 (RBL-2H3 [1]): > 100000 nM | inhibition at 10 µM (RBL-2H3 [4]): 1.7% | inhibition at 100 µM (RBL-2H3 [5]): 9% | IC50 (Neutrophil [6]): > 10000 nM | inhibition at 10 µM (Neutrophil [7]): 48.9% | IC50 (Neutrophil [8]): > 10000 nM | viability at 24 h, 400 µM [9]: 69% | inhibition at 200 µM (RBL-2H3 [10]): 22.7% | inhibition at 100 µM (RBL-2H3 [11]): 23.7% | inhibition at 10 µM (Neutrophil [12]): 27.1% | inhibition at 200 µM (RBL-2H3 [13]): 18% | inhibition at 1 µM (RBL-2H3 [14]): 2.3%

COc1c2c(cc3c1C(=O)[C@H](O)[C@@H](c1ccccc1)O3)OCO2 (relative stereo)
IC50 (RBL-2H3 [1]): > 100000 nM

COc1cc(OC)c2c(c1)O[C@H](c1ccccc1)[C@@H](O)C2=O (relative stereo)
IC50 (RBL-2H3 [1]): > 100000 nM

O=c1cc(-c2ccc(O)c(-c3c(O)cc(O)c4c(=O)cc(-c5ccc(O)cc5)oc34)c2)oc2cc(O)cc(O)c12 [AMENTOFLAVONE]
inhibition at 400 µM (RBL-2H3 [15]): 42.3% | inhibition at 10 µM (RBL-2H3 [2]): 1.3% | inhibition at 1 µM (RBL-2H3 [3]): 2% | inhibition at 10 µM (RBL-2H3 [4]): 6.7% | inhibition at 100 µM (RBL-2H3 [5]): 2.7% | IC50 (Neutrophil [6]): 1010 nM | inhibition at 10 µM (Neutrophil [7]): 104% | IC50 (Neutrophil [8]): 750 nM | viability at 24 h, 400 µM [9]: 97.7% | inhibition at 200 µM (RBL-2H3 [10]): 3.3% | inhibition at 100 µM (RBL-2H3 [11]): 0% | inhibition at 10 µM (Neutrophil [12]): 108% | inhibition at 200 µM (RBL-2H3 [13]): 7.7% | IC50 (Neutrophil elastase): 1270 nM | inhibition at 400 µM (RBL-2H3 [16]): 50% | inhibition at 1 µM (RBL-2H3 [14]): 4.7%

C[C@@H]1C[C@H]2[C@@H]3CCC4=CC(=O)C=C[C@]4(C)[C@@]3(F)[C@@H](O)C[C@]2(C)[C@@]1(O)C(=O)CO [DEXAMETHASONE]
inhibition at 0.01 µM (RBL-2H3 [17]): 79.7% | inhibition at 0.01 µM (RBL-2H3 [18]): 80.7%

O=c1cc(N2CCOCC2)oc2c(-c3ccccc3)cccc12 [LY-294002]
IC50 (Neutrophil [6]): 1250 nM | inhibition at 10 µM (Neutrophil [7]): 96.5% | IC50 (Neutrophil [8]): 3440 nM | inhibition at 10 µM (Neutrophil [12]): 71.5%

O=c1cc(-c2ccc(O)c(-c3c(O)cc4oc(-c5ccc(O)cc5)cc(=O)c4c3O)c2)oc2cc(O)cc(O)c12 [ROBUSTAFLAVONE]
inhibition at 400 µM (RBL-2H3 [15]): 45.3% | inhibition at 10 µM (RBL-2H3 [2]): 3% | inhibition at 1 µM (RBL-2H3 [3]): 2.3% | inhibition at 10 µM (RBL-2H3 [4]): 5.3% | inhibition at 100 µM (RBL-2H3 [5]): 2.7% | IC50 (Neutrophil [6]): 1010 nM | inhibition at 10 µM (Neutrophil [7]): 105% | IC50 (Neutrophil [8]): 450 nM | viability at 24 h, 400 µM [9]: 92.3% | inhibition at 200 µM (RBL-2H3 [10]): 2.7% | inhibition at 100 µM (RBL-2H3 [11]): 6% | inhibition at 10 µM (Neutrophil [12]): 103% | inhibition at 200 µM (RBL-2H3 [13]): 3% | IC50 (Neutrophil elastase): 1330 nM | inhibition at 400 µM (RBL-2H3 [16]): 49% | inhibition at 1 µM (RBL-2H3 [14]): 4%
